ChEMBL document CHEMBL5230083, “Novel 2, 5-diketopiperazine derivatives as potent selective histone deacetylase 6 inhibitors: Rational design, synthesis and antiproliferative activity” (Eur J Med Chem, 2020)
Blank lines part the entries; values can stand above or below the molecule they belong to. Active and inactive are the calls of the source. The calls are words filed in the database; no cut-off is given here.

What was measured:
A498 = assay: Antiproliferative activity against human A498 cells assessed as cell growth at 10 uM incubated for 48 hrs by SRB assay relative to control; type: functional; conditions: read-out: Activity
Outline: (§1)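 Single-concentration screen at 10 μM run by NCI on its NCI-60 human tumour panel (blood, lung, colon, CNS, melanoma, ovary, kidney, prostate, breast), following the NCI-60 published methodology. Read-out is growth percent relative to untreated cells.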

[1] = biological target: Protein deacetylase HDAC6 (Homo sapiens) (UniProt Q9UBN7); assay: Inhibition of HDAC6 in human HCT-116 cells assessed as increase in acetylated alpha-tubulin level incubated for 24 hrs by Western blot analysis; type: cell-based; conditions: dose 0.1-10 µM
Chain of Protein deacetylase HDAC6 (Homo sapiens) (Q9UBN7 whole entry): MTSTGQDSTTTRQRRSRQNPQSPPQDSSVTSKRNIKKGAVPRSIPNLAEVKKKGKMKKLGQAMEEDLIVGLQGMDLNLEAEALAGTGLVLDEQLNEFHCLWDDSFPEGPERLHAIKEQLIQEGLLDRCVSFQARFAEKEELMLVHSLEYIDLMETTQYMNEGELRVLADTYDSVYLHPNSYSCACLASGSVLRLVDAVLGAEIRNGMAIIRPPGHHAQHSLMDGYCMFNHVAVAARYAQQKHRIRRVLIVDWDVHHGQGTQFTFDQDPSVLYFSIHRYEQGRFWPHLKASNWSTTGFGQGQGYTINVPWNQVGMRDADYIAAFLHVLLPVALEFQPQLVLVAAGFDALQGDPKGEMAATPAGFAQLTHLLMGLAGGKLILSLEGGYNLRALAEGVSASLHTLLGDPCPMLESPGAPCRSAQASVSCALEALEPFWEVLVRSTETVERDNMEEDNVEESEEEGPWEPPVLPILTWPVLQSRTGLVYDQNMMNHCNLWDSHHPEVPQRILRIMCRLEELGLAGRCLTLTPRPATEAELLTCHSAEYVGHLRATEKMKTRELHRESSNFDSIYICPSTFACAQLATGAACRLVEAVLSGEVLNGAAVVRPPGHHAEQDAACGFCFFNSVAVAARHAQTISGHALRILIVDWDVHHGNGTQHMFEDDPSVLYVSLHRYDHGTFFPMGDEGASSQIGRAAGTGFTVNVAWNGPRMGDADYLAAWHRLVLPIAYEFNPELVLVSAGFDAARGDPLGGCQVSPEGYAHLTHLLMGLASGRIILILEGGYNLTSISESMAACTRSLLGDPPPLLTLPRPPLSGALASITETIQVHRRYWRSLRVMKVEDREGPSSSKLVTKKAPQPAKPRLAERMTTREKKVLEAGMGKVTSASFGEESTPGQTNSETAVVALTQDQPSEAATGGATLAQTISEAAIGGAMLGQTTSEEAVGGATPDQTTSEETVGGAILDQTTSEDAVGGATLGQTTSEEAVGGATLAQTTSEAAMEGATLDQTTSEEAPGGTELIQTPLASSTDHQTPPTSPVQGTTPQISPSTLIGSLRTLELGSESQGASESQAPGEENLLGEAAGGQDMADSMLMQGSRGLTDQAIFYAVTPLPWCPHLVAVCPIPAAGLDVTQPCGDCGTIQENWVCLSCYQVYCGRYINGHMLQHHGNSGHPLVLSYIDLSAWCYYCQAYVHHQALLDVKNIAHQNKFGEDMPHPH
Outline: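 HCT116 cells were seeded overnight, then treated at 0.1, 1 and 10 μM for 24 h. Cells were lysed with protein extraction reagent plus EDTA-free protease inhibitors. 30 µg protein per sample was resolved by SDS-PAGE and blotted to nitrocellulose. Ac-α-tubulin and Ac-H3 were probed and detected by ECL.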

Histone deacetylase 4 = Histone deacetylase 4 (Homo sapiens, UniProt P56524); assay: Inhibition of HDAC4 (unknown origin) using Fluor de lys as substrate by fluorescence based analysis
Chain of Histone deacetylase 4 (P56524 whole entry): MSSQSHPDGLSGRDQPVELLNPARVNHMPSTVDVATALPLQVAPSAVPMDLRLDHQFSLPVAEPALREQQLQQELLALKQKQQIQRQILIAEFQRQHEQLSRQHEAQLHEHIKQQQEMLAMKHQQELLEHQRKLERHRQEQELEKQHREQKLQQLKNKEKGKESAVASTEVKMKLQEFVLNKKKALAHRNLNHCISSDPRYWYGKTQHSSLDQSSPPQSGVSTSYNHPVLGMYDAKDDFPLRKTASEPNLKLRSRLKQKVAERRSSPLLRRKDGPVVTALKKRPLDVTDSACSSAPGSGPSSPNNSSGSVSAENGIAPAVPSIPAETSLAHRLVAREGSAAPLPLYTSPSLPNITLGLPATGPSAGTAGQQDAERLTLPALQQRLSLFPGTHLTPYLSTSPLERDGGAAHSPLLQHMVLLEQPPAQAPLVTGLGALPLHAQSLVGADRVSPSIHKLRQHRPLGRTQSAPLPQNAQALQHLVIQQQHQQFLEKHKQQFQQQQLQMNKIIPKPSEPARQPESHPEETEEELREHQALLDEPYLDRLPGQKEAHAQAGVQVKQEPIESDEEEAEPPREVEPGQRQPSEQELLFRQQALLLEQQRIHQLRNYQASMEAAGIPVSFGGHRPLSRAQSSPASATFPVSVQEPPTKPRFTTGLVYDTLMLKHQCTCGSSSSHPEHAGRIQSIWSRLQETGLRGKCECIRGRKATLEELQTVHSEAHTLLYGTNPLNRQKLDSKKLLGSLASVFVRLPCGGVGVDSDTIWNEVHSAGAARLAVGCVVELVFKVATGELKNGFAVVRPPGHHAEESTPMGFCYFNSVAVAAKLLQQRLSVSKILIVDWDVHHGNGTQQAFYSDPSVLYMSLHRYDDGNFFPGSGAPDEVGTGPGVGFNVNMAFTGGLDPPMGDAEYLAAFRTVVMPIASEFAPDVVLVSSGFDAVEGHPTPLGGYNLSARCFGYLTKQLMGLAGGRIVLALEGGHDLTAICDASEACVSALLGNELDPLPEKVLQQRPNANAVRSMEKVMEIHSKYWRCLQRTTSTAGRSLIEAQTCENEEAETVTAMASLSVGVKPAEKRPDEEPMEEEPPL

COLO 205 = assay: Antiproliferative activity against human COLO 205 cells assessed as cell growth at 10 uM incubated for 48 hrs by SRB assay relative to control; type: functional; conditions: read-out: Activity; outline: as §1
Histone deacetylase 9 = Histone deacetylase 9 (Homo sapiens, UniProt Q9UKV0); assay: Inhibition of HDAC9 (unknown origin) using Fluor de lys as substrate by fluorescence based analysis
Chain of Histone deacetylase 9 (Q9UKV0 whole entry): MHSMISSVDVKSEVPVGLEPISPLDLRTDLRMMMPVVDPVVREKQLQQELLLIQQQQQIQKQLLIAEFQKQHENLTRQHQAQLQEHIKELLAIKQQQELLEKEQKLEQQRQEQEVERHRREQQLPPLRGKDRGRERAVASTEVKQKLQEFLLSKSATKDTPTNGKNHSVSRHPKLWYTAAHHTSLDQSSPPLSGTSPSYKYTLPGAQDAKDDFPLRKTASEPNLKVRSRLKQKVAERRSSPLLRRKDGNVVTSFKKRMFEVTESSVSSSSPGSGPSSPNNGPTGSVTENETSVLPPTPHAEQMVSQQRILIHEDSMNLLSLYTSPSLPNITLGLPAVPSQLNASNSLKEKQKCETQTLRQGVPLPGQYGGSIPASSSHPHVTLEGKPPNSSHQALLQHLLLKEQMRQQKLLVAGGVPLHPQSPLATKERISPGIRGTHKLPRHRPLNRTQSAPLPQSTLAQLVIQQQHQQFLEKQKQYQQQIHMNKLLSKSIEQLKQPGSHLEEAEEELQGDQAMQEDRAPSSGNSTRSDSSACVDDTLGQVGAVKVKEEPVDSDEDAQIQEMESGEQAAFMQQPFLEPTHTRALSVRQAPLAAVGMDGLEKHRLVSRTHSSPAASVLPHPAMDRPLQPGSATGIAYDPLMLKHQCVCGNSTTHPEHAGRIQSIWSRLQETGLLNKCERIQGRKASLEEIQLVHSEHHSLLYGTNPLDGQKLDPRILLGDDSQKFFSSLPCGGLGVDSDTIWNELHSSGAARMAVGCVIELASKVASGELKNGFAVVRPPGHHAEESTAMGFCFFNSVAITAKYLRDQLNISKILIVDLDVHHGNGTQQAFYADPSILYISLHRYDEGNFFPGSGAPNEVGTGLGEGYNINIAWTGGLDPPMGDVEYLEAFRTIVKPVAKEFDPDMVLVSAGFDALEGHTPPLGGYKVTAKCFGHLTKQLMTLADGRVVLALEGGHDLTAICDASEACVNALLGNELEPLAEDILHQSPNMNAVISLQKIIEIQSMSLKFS

Histone deacetylase 5 = Histone deacetylase 5 (Homo sapiens, UniProt Q9UQL6); assay: Inhibition of HDAC5 (unknown origin) using Fluor de lys as substrate by fluorescence based analysis
Chain of Histone deacetylase 5 (Q9UQL6 whole entry): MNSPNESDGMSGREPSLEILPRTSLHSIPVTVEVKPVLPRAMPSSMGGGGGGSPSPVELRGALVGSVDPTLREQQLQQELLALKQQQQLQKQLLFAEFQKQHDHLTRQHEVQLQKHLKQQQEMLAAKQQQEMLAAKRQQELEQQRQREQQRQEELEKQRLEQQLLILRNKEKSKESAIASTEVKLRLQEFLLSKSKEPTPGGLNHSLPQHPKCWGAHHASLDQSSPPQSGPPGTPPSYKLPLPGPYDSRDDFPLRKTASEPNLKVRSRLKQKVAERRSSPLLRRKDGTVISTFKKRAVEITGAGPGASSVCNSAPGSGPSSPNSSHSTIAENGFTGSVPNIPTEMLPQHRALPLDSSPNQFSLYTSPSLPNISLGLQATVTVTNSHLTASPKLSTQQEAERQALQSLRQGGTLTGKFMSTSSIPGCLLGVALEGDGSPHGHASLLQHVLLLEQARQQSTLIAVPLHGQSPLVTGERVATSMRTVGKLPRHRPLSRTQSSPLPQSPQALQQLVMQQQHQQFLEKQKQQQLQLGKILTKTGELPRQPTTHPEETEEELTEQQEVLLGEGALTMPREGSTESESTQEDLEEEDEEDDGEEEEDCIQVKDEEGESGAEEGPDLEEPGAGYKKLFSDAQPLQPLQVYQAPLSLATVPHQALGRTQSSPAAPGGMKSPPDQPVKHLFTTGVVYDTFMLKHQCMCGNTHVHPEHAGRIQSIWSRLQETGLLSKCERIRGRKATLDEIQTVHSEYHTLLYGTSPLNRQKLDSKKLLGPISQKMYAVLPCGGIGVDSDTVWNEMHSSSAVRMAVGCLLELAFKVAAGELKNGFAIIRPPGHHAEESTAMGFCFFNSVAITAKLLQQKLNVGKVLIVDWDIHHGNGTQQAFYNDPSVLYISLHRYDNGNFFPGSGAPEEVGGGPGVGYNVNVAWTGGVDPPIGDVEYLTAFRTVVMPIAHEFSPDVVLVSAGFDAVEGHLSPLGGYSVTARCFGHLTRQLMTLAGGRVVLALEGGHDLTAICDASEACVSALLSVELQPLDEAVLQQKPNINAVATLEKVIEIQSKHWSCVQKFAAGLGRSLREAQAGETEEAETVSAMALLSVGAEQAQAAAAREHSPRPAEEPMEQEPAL

SF-268 = assay: Antiproliferative activity against human SF-268 cells assessed as cell growth at 10 uM incubated for 48 hrs by SRB assay relative to control; type: functional; conditions: read-out: Activity; outline: as §1
[2] = Cytotoxicity against human HS5 cells assessed as inhibition of cell growth incubated for 72 hrs by alamar blue assay; type: toxicity, cell-based
Outline: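 Cells were grown in IMDM with 20% FBS and penicillin/streptomycin at 37 °C in 5% CO2. Drug-treated cells were incubated 72 h. Alamar blue (1 mM solution) was then added for 5–6 h, and fluorescence read at 530/590 nm.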

[3] = biological target: Histone deacetylase 3 (Homo sapiens) (UniProt O15379); assay: Inhibition of HDAC3 (unknown origin) using Fluor de lys as substrate by fluorescence based analysis
Chain of Histone deacetylase 3 (Homo sapiens) (O15379 whole entry): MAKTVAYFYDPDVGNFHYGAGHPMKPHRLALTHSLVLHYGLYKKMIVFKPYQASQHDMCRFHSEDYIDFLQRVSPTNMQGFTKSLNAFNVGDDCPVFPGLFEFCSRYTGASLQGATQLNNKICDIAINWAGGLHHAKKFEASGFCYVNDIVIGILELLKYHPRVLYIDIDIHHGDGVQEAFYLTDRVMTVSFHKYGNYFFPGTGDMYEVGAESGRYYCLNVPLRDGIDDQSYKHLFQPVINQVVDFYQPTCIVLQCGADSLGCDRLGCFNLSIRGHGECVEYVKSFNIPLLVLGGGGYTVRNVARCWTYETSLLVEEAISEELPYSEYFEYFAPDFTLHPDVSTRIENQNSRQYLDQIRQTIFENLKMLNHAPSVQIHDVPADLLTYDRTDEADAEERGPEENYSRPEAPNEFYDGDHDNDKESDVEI
Outline: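 Fluor de Lys fluorogenic substrate/developer activity assay, run by a contract lab. […] Experiments were run in duplicate.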

HL-60 = assay: Antiproliferative activity against human HL-60 cells assessed as cell growth at 10 uM incubated for 48 hrs by SRB assay relative to control; type: functional; conditions: read-out: Activity; outline: as §1
Histone deacetylase 11 = Histone deacetylase 11 (Homo sapiens, UniProt Q96DB2); assay: Inhibition of HDAC11 (unknown origin) using Fluor de lys as substrate by fluorescence based analysis
[4] = biological target: Polyamine deacetylase HDAC10 (Homo sapiens, UniProt Q969S8); assay: Inhibition of HDAC10 (unknown origin) incubated for 1 hr by TR-FRET analysis
HT-29 = assay: Antiproliferative activity against human HT-29 cells assessed as cell growth at 10 uM incubated for 48 hrs by SRB assay relative to control; type: functional; conditions: read-out: Activity; outline: as §1
NCI-H226 = assay: Antiproliferative activity against human NCI-H226 cells assessed as cell growth at 10 uM incubated for 48 hrs by SRB assay relative to control; type: functional; conditions: read-out: Activity; outline: as §1
SN12C = assay: Antiproliferative activity against human SN12C cells assessed as cell growth at 10 uM incubated for 48 hrs by SRB assay relative to control; type: functional; conditions: read-out: Activity
Outline: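 NCI-60 single-dose screen: compounds tested at 10 μM, and growth percent of each cell line calculated. The full method follows the NCI DTP protocol.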

A549 [5] = assay: Antiproliferative activity against human A549 cells assessed as inhibition of cell growth incubated for 72 hrs in presence of adriamycin by alamar blue assay; type: functional, cell-based; conditions: A549, 72 h
Outline: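 Alamar blue assay in IMDM/20% FBS at 37 °C, 5% CO2. Cells were exposed to the two agents together for 72 h, with 5–6 h Alamar blue and fluorescence at 530/590 nm. IC50 in combination was determined. CI50 = IC50Ac/IC50As + IC50Bc/IC50Bs, comparing combination with single-agent IC50s.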

Homo sapiens [6] = organism: Homo sapiens; assay: Selectivity index, ratio of IC50 for inhibition of HDAC8 (unknown origin) to IC50 for inhibition of HDAC6 (unknown origin)
Outline: (§2)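 Ratio of IC50 values, each from a Fluor de Lys fluorogenic HDAC assay run in duplicate.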

Homo sapiens [7] = organism: Homo sapiens; assay: Selectivity index, ratio of IC50 for inhibition of HDAC1 (unknown origin) to IC50 for inhibition of HDAC6 (unknown origin); outline: as §2
[8] = Microsomal stability in human liver microsomes assessed as half life at 0.5 uM prewarmed for 5 mins followed by NADPH addition and measured for 90 mins by LC-MS/MS analysis; type: ADME, Microsome; conditions: time 95 min
Outline: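 Incubation held 0.8 mg/mL human liver microsomes, MgCl2, potassium phosphate buffer pH 7.4 and 0.5 μM compound. After 5 min prewarming at 37 °C, NADPH started the reaction.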

A549 [9] = assay: Antiproliferative activity against human A549 cells assessed as inhibition of cell growth incubated for 72 hrs by alamar blue assay; type: functional, cell-based; conditions: A549, 72 h
Outline: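 Cells grown in IMDM with 20% FBS and penicillin/streptomycin at 37 °C, 5% CO2. Compound added to plated cells for 72 h. Alamar blue (1 mM solution) then added for 5–6 h, and fluorescence read at 530/590 nm. IC50 derived for single-agent treatment.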

A549 [10] = assay: Synergistic antiproliferative activity against human A549 cells assessed as combination index incubated for 72 hrs presence of adriamycin by alamar blue assay; type: functional
OVCAR-4 = assay: Antiproliferative activity against human OVCAR-4 cells assessed as cell growth at 10 uM incubated for 48 hrs by SRB assay relative to control; type: functional; conditions: read-out: Activity; outline: as §1

inhibition [1]: Dose-Dependent Effect
IC50 (Histone deacetylase 4): 5.62 µM
IC50 (Histone deacetylase 9): 2.56 µM
IC50 (Histone deacetylase 5): 4.37 µM
inhibition [3]: inactive
IC50 (Histone deacetylase 11): 1.8 µM
IC50 [4]: 0.105 µM
Compound: O=C1CN(Cc2ccc(C(=O)NO)cc2)C(=O)[C@@H](Cc2c[nH]c3ccccc23)N1
growth at 10 µM (A498): 85%
growth at 10 µM (COLO 205): 120%
growth at 10 µM (SF-268): 99.3%
IC50 at 72 hrs [2]: > 100 µM
growth at 10 µM (HL-60): 126%
growth at 10 µM (HT-29): 104%
growth at 10 µM (NCI-H226): 97.6%
growth at 10 µM (SN12C): 100%

IC50 (A549 [5]): 8.17 µM
Ratio IC50 (Homo sapiens [6]): 15
Ratio IC50 (Homo sapiens [7]): 981
half-life at 0.5 µM [8]: 9.7 h
IC50 (A549 [9]): 100 µM
Compound: O=C(NO)c1ccc(CN2CC(=O)N(Cc3ccccc3)[C@H](Cc3ccccc3)C2=O)cc1
growth at 10 µM (A498): 67.4%
growth at 10 µM (COLO 205): 89.2%
growth at 10 µM (SF-268): 96.5%
IC50 at 72 hrs [2]: > 100 µM
growth at 10 µM (HL-60): 102%
CI (A549 [10]): 0.676
growth at 10 µM (HT-29): 87.9%
growth at 10 µM (OVCAR-4): 66.5%
growth at 10 µM (SN12C): 96.6%
